How the values were obtained:
L6 = assay: Cytotoxicity against rat L6 cells assessed as reduction in cell viability after 70 hrs by Alamar blue dye-based fluorometric analysis; conditions: L6, 70 h
Outline: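 Rat skeletal myoblast L6 cells, 4000 per well in RPMI 1640 with L-glutamine and 10% FBS. Eleven 3-fold dilutions from 100 to 0.002 μg/mL, 70 h. Wells checked by microscope, then Alamar Blue added for 2 h. Fluorescence read at 536/588 nm; IC50 by linear and 4-parameter logistic regression of dose-inhibition curves.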

[1] = test system: Trypanosoma brucei brucei; assay: Antitrypanosomal activity against Trypanosoma brucei brucei 427 assessed as parasite growth inhibition incubated for 48 hrs by resazurin dye based assay; type: functional, organism-based
Outline: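 Log-phase T. b. brucei 427 at 1200 parasites/mL in HMI-9 with 10% FCS, preincubated 24 h at 37 °C/5% CO₂. Serial dilutions made in DMEM, final 83.34 to 0.04 μM, 48 h exposure. 0.49 mM resazurin solution added, then 2 h at 37 °C plus 22 h at room temperature. Fluorescence read at ex 535/em 590 nm; IC50 from concentration curves.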

[2] = Selectivity index, ratio of IC50 for human HEK293 cells to IC50 for antitrypanosomal activity against Trypanosoma brucei brucei 427; type: toxicity; conditions: read-out: Ratio IC50
[3] = test system: Trypanosoma brucei brucei; assay: Antitrypanosomal activity against Trypanosoma brucei brucei 427 assessed as parasite growth inhibition at 79.4 uM incubated for 48 hrs by resazurin dye based assay relative to control; type: functional; parameters: scale not given: the % may be the effect or the level left
HEK293 [4] = assay: Cytotoxicity against human HEK293 cells assessed as reduction in cell viability at 79.4 uM incubated for 48 hrs by resazurin dye based assay relative to control; conditions: hek293, 48 h
HEK293 [5] = assay: Cytotoxicity against human HEK293 cells assessed as reduction in cell viability at 83.3 uM incubated for 48 hrs by resazurin dye based assay relative to control; conditions: hek293, 48 h
HEK293 [6] = assay: Cytotoxicity against human HEK293 cells assessed as reduction in cell viability incubated for 48 hrs by resazurin dye based assay
Outline: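 HEK293 cells at 7.27×10⁴ cells/mL in DMEM with 10% FCS, preincubated 24 h at 37 °C/5% CO₂. Compounds serially diluted in DMEM, final 83.34 to 0.04 μM, 48 h. 0.49 mM resazurin solution in medium added, then 2 h at 37 °C plus 22 h at room temperature. Fluorescence read at 535/590 nm; IC50 calculated.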

[7] = test system: Trypanosoma brucei rhodesiense; assay: Antitrypanosomal activity against bloodstream form of Trypanosoma brucei rhodesiense STIB900 incubated for 70 hrs by Alamar blue dye-based fluorometric analysis; type: functional, organism-based; conditions: STIB900, 70 h
[8] = Selectivity index, ratio of IC50 for rat L6 cells to IC50 for antitrypanosomal activity against bloodstream form of Trypanosoma brucei rhodesiense STIB900; type: toxicity; conditions: read-out: Ratio IC50
[9] = test system: Trypanosoma brucei brucei; assay: Antitrypanosomal activity against Trypanosoma brucei brucei 427 assessed as parasite growth inhibition at 83.3 uM incubated for 48 hrs by resazurin dye based assay relative to control; type: functional; parameters: scale not given: the % may be the effect or the level left
HEK293 [10] = assay: Cytotoxicity against human HEK293 cells assessed as reduction in cell viability at 41.7 uM incubated for 48 hrs by resazurin dye based assay relative to control; conditions: hek293, 48 h
[11] = Selectivity index, ratio of IC50 for antitrypanosomal activity against bloodstream form of Trypanosoma brucei rhodesiense STIB900 to IC50 for antitrypanosomal activity against Trypanosoma brucei brucei 427; type: functional
[12] = test system: Trypanosoma brucei brucei; assay: Antitrypanosomal activity against Trypanosoma brucei brucei 427 assessed as parasite growth inhibition at 41.7 uM incubated for 48 hrs by resazurin dye based assay relative to control; type: functional; parameters: scale not given: the % may be the effect or the level left
[13] = Trypanosoma brucei, 427, 48 h, read-out: IC50
[14] = Homo sapiens, HEK293, 48 h, read-out: IC50

SMILES	IC50 [1, 13] [µM]	selectivity ratio [2]	Activity (HEK293 [5]) [%]	other results
COc1cc([C@@H]2c3cc4c(cc3[C@H](O)[C@H]3COC(=O)[C@H]23)OCO4)cc(OC)c1OC [PODOFILOX]				IC50 (L6): 0.011 µM
N=C(N)c1ccc(OCCCCCOc2ccc(C(=N)N)cc2)cc1 [PENTAMIDINE]	0.00213	307		
CC1(C)CC(=O)c2sc(NC(=O)c3cccs3)nc2C1				Activity [3]: 90%; Activity (HEK293 [4]): < 50%
COc1cccc2cc(C(=O)Nc3nc4c(s3)C(=O)CC(C)(C)C4)sc12				IC50 [1]: Nd(Insoluble); IC50 (HEK293 [6]; hek293): Nd(Insoluble); IC50 [7]: 8.68 µM; IC50 (L6): 54.5 µM; selectivity ratio [8]: 6
O=C(Nc1nc2c(s1)CCCC2)c1sc2ccccc2c1Cl			< 50	Activity [9]: 89%
CC1(C)CC(=O)c2sc(NC(=O)c3sc4ccccc4c3-c3cccc4ccccc34)nc2C1			52	Activity [9]: 100%
O=C(Nc1nc2c(s1)C(=O)CCC2)c1cc2ccccc2s1				Activity [3]: 97%; Activity (HEK293 [4]): < 50%
CC1(C)CC(=O)c2sc(NC(=O)c3sc4ccccc4c3-c3ccccc3)nc2C1				Activity [12]: 93%; Activity (HEK293 [10]): < 50%
O=C1CCCc2nc(NC(=O)c3sc4cc(Br)ccc4c3Cl)sc21				Activity [3]: 78%; Activity (HEK293 [4]): < 50%
O=C(Nc1nc2ccccc2s1)c1sc2ccccc2c1Cl			< 50	Activity [9]: <50%
Nc1nc(N)nc(Nc2ccc([As]3SCC(CO)S3)cc2)n1 (stereo unspecified) [MELARSOPROL]				IC50 [7]: 0.014 µM
CC1(C)CC(=O)c2sc(NC(=O)c3sc4ccccc4c3-c3ccc(C(F)(F)F)cc3)nc2C1			< 50	Activity [9]: <50%
O=C(Nc1nccs1)c1sc2ccccc2c1Cl			< 50	Activity [9]: 96%
C=CCN(C(=O)c1sc2ccccc2c1Cl)c1nc2c(s1)C(=O)CCC2			< 50	Activity [9]: <50%
O=C1CCCc2nc(NC(=O)c3sc4ccccc4c3-c3ccc(C(F)(F)F)cc3)sc21			59	Activity [12]: 97%
O=C1CCCc2nc(NC(=O)c3sc4ccccc4c3-c3ccccc3)sc21			< 50	Activity [9]: 77%

Continued, in another order:

IC50 [1, 13] [µM]	SMILES	selectivity ratio [2]	Activity (HEK293 [5]) [%]	other results
9.39	COc1cccc(-c2c(C(=O)Nc3nc4c(s3)C(=O)CCC4)sc3ccccc23)c1	> 9	88	
0.32	CC1(C)CC(=O)c2sc(NC(=O)c3sc4c(Br)cccc4c3Cl)nc2C1	> 130		Activity (HEK293 [10]): < 50%; IC50 [7]: 7.13 µM; IC50 (L6): 25.2 µM; selectivity ratio [8]: 4
2.5	O=C1CCCc2nc(NC(=O)c3sc4ccccc4c3Cl)sc21	> 48	< 50	IC50 [7]: 8.96 µM; IC50 (L6): 24.9 µM; selectivity ratio [8]: 3; Ratio IC50 [11]: 4
2.27	Cc1ccc2c(Cl)c(C(=O)Nc3nc4c(s3)C(=O)CC(C)(C)C4)sc2c1	> 37	< 50	
0.75	CC1(C)CC(=O)c2sc(NC(=O)c3cc4ccccc4s3)nc2C1	> 106		Activity (HEK293 [4]): < 50%; IC50 [7]: 5.04 µM; IC50 (L6): 65.4 µM; selectivity ratio [8]: 13
7.77	Cc1ccc2c(Cl)c(C(=O)Nc3nc4c(s3)C(=O)CCC4)sc2c1	> 11	< 50	
2.79	CC1(C)CC(=O)c2sc(NC(=O)c3cc4cccc(-c5ccccc5)c4s3)nc2C1	> 28		Activity (HEK293 [4]): < 50%
0.73	CC1(C)CC(=O)c2sc(NC(=O)c3sc4ccccc4c3Cl)nc2C1	14		IC50 (HEK293 [6]; [14]): 10.4 µM
5.86	COc1ccc2sc(C(=O)Nc3nc4c(s3)C(=O)CC(C)(C)C4)c(Cl)c2c1	> 14	< 50	
6.53	CC1(C)CC(=O)c2sc(NC(=O)c3sc4cc(Br)ccc4c3Cl)nc2C1	> 12		Activity (HEK293 [4]): < 50%
2.21	COc1cccc(-c2c(C(=O)Nc3nc4c(s3)C(=O)CC(C)(C)C4)sc3ccccc23)c1	> 38	< 50	
1.41	CC1(C)CC(=O)c2sc(NC(=O)c3nc4ccccc4s3)nc2C1	> 56		Activity (HEK293 [4]): < 50%; IC50 [7]: 10.6 µM; IC50 (L6): 30.4 µM; selectivity ratio [8]: 3
7.23	COc1ccc(-c2c(C(=O)Nc3nc4c(s3)C(=O)CCC4)sc3ccccc23)cc1	> 12	88	
2.91	COc1ccc(-c2c(C(=O)Nc3nc4c(s3)C(=O)CC(C)(C)C4)sc3ccccc23)cc1	> 29	< 50	
6.38	O=C1CCCc2nc(NC(=O)c3sc4ccccc4c3-c3cccc4ccccc34)sc21	1		IC50 (HEK293 [6]; [14]): 4.63 µM

— ChEMBL document CHEMBL4673193, “Investigation of thiazolyl-benzothiophenamides as potential agents for African sleeping sickness” (RSC Med Chem, 2020)
